The results in this text go back to ChEMBL document CHEMBL1125023, “Flexible N-methyl-4-phenyl-1,2,3,6-tetrahydropyridine analogues: synthesis and monoamine oxidase catalyzed bioactivation” (J Med Chem, 1990).

As usually defined, the Km is the concentration of substrate that gives half-maximal velocity.

The target of data set [1] is T1, Monoamine oxidase (Rattus norvegicus, UniProt P19643+P21396).
T1 sequence (P19643 whole entry): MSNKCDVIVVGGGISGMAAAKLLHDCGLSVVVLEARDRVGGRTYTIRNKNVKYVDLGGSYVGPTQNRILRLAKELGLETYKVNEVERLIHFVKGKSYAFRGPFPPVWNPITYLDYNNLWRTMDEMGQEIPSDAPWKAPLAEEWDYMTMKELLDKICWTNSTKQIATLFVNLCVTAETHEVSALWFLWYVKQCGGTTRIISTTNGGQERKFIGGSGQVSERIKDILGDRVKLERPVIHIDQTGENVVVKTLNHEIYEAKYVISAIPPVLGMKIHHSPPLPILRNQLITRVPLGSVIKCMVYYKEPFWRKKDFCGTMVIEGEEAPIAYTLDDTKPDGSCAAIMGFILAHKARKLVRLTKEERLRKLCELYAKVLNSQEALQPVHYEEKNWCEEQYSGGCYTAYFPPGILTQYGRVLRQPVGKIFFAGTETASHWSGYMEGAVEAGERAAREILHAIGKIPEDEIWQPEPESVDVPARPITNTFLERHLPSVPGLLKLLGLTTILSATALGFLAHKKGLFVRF
T1 sequence (P21396 whole entry): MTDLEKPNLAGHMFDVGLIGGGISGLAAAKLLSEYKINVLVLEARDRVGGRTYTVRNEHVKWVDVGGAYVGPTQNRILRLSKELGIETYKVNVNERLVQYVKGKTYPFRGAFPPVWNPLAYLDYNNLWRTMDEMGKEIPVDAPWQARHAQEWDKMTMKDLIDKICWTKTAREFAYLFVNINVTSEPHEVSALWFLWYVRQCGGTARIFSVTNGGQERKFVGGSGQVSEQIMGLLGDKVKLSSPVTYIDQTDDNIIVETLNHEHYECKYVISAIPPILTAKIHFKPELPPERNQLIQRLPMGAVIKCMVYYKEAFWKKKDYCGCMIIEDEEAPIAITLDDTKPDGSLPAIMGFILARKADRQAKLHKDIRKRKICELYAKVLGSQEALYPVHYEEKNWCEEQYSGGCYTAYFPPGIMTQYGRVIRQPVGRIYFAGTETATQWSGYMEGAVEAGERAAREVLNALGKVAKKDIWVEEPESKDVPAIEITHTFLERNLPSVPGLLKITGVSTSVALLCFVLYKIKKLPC
Nature of the data set: Kinetic constant (Vmax) determined in rat brain mitochondria. In a few lines:
(§1)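 Mitochondria from rat brain were isolated by differential centrifugation with a Ficoll gradient, lysed in pH 7.4 phosphate buffer with sodium azide, and diluted to 400–800 μg protein/mL. Incubations at 37 °C for 30 min used seven substrate concentrations from 0.0125 to 1 mM, plus 2 and 4 mM for poor substrates. H2O2 was read with ABTS–horseradish peroxidase. Km and Vmax came from Lineweaver-Burk plots: three days, duplicates, mean of six ± SD.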

Data set [2] addresses T1, Monoamine oxidase. Nature of the data set: (§2) Kinetic constant (Km) determined in rat brain mitochondria. In a few lines:
as §1

Data set [3] addresses T1, Monoamine oxidase. Nature of the data set: Ratio of Kinetic constants (Km vs. Vmax). The data set is classed as protein assay.
The species named for data set [4] is Rattus norvegicus. The description is as §2. In kind it is functional. In a few lines: as §1
For data set [5], the species on record is Rattus norvegicus. Description: Tested for pargyline-induced inhibition of MAO-catalyzed oxidation in rat brain mitochondria (Specific inhibitor = Pargyline hydrochloride at 2.5 uM) (Control = 28.60). In kind it is functional.
The subject of data set [6] is Monoamine oxidase (Rattus norvegicus). Nature of the data set: Percent inhibition of MAO-catalyzed oxidation in rat brain mitochondria induced by pargyline.
Data set [7] is filed under the species Rattus norvegicus. Description: Tested for pargyline-induced inhibition of MAO-catalyzed oxidation in rat brain mitochondria (Specific inhibitor = Pargyline hydrochloride at 2.5 uM) (Control = 33.85). In kind it is functional.
The species named for data set [8] is Rattus norvegicus. Nature of the data set: Tested for pargyline-induced inhibition of MAO-catalyzed oxidation in rat brain mitochondria (Specific inhibitor = Pargyline hydrochloride at 2.5 uM) (Control = 30.65). The data set is classed as functional.
For data set [9], the species on record is Rattus norvegicus. Nature of the data set: Tested for pargyline-induced inhibition of MAO-catalyzed oxidation in rat brain mitochondria (Specific inhibitor = Pargyline hydrochloride at 2.5 uM) (Control = 31.40). In kind it is functional.
The species entered for data set [10] is Rattus norvegicus. Nature of the data set: Tested for pargyline-induced inhibition of MAO-catalyzed oxidation in rat brain mitochondria (Specific inhibitor = Pargyline hydrochloride at 2.5 uM) (Control = 17.95). The data set is classed as functional.
The species entered for data set [11] is Rattus norvegicus. Description: Tested for pargyline-induced inhibition of MAO-catalyzed oxidation in rat brain mitochondria (Specific inhibitor = Pargyline hydrochloride at 2.5 uM) (Control = 19.20). The data set is classed as functional.
Data set [12] deals with T1, Monoamine oxidase. Described as §2. A digest of the protocol: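 Rat brain mitochondria (Ficoll gradient, lysed in phosphate buffer pH 7.4 with azide) at 400–800 μg protein/mL. Incubated 30 min at 37 °C with substrate at 0.0125–1 mM, plus 2 and 4 mM for poor substrates. H2O2 read by ABTS–horseradish peroxidase against a standard curve. Km by Lineweaver-Burk; three separate days in duplicate, mean of six ± SD.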
This is another data set of the same source.

The target of data set [13] is T1, Monoamine oxidase. Description: Tested for pargyline-induced inhibition of MAO-catalyzed oxidation in rat brain mitochondria (Specific inhibitor = Pargyline hydrochloride at 2.5 uM) (Control = 16.58). The data set is classed as functional.
Data set [14] is filed under the species Rattus norvegicus. Description: Tested for pargyline-induced inhibition of MAO-catalyzed oxidation in rat brain mitochondria (Specific inhibitor = Pargyline hydrochloride at 2.5 uM) (Control = 18.87). The data set is classed as functional.

On to `CN1CC=C(CCc2cccc(Cl)c2)CC1`, for which the Vmax in [1] was 6477000 (nM of H202) min-1 (ug of protein)-1. Besides, the Michaelis constant (Km) in data set [2] amounted to 20.8 µM. Further, the Ratio in data set [3] is 4.44.

Regarding `NCc1ccccc1` [BENZYLAMINE], the Vmax in data set [1] was 33600000 (nM of H202) min-1 (ug of protein)-1. In addition, the Michaelis-Menten constant (Km) in [2] turned out to be 169 µM.

For `COc1ccc(CC2=CCN(C)CC2)cc1`, in data set [1], the Vmax is on record as 18000000 (nM of H202) min-1 (ug of protein)-1. The Km in data set [2] worked out at 24.8 µM. Besides, the Ratio in [3] is reported as 7.87.

On to `CN1CC=C(Cc2cccc3ccccc23)CC1`, for which the Vmax in data set [1] was 38233000 (nM of H202) min-1 (ug of protein)-1. Moreover, in data set [4], the Km was 76.5 µM. The Inhibition ((nM of H202) min-1 (ug of protein)-1) in data set [5] amounted to 26.4. Further, the Ratio in data set [3] came out at 5.03. For the same compound, in data set [6], the Inhibition was determined as 8%.

For `Cc1ccc(CC2=CCN(C)CC2)cc1`, in data set [1], the Vmax was 8.1e+06 (nM of H202) min-1 (µg of protein)-1. Also, in [2], the Km came to 15.9 µM. For the same compound, the Ratio in [3] is given as 5.17.

As to `CN1CC=C(Cc2ccc(O)cc2)CC1`, in [1], the Vmax was 9850000 (nM of H202) min-1 (ug of protein)-1. Also, the Michaelis-Menten constant (Km) in [2] is 363 µM. The Ratio in data set [3] amounted to 0.38.

Take `CC(C1=CCN(C)CC1)c1ccccc1` (stereo not given): in [1], the Vmax is 4187000 (nM of H202) min-1 (ug of protein)-1. For the same compound, the Km in [2] is 70.2 µM. Also, the Ratio in data set [3] is 1.26.

Turning to `CN1CC=C(C(Oc2ccc(Br)cc2)c2ccccc2)CC1` (stereo not given), in data set [1], the Vmax is 3137000 (nM of H202) min-1 (ug of protein)-1. Besides, the Km in data set [2] came out at 57.2 µM. Besides, the Ratio in data set [3] stood at 0.74.

Regarding `CN1CC=C(Cc2cccs2)CC1`, the Vmax in data set [1] is recorded as 38133000 (nM of H202) min-1 (ug of protein)-1. In [7], this compound registered an Inhibition ((nM of H202) min-1 (ug of protein)-1) of 10.9. The Michaelis-Menten constant (Km) in data set [4] was determined as 42.2 µM. In addition, the Ratio in data set [3] was 9.86. In [6], the Inhibition is 68%.

`Cc1cccc(CC2=CCN(C)CC2)c1`: the Vmax in [1] is given as 45533000 (nM of H202) min-1 (ug of protein)-1. In addition, in data set [8], the Inhibition ((nM of H202) min-1 (ug of protein)-1) came out at 9.49. The Km in [4] is 77.1 µM. For the same compound, the Ratio in data set [3] is recorded as 6.95.

On to `CN1CC=C(Cc2ccccc2)CC1`, for which the Vmax in data set [1] was 39800000 (nM of H202) min-1 (ug of protein)-1. Besides, the Michaelis constant (Km) in data set [4] was determined as 44.4 µM. Also, in data set [3], the Ratio was 9.36. In [9], the Inhibition ((nM of H202) min-1 (ug of protein)-1) was 3.71.

Consider `CN1CC=C(CCc2ccccc2)CC1`, for which the Vmax in data set [1] is on record as 38533000 (nM of H202) min-1 (ug of protein)-1. In addition, in data set [4], the Km worked out at 119 µM. Also, in [3], the Ratio turned out to be 3.74. The same compound had an Inhibition in [6] of 54%. In addition, the Inhibition ((nM of H202) min-1 (ug of protein)-1) in data set [10] came out at 8.22.

In the case of `Cc1ccccc1CC1=CCN(C)CC1`, the Vmax in data set [1] is 21933000 (nM of H202) min-1 (ug of protein)-1. For the same compound, the Michaelis constant (Km) in data set [4] came out at 58.8 µM. Also, the Ratio in [3] amounted to 3.71. For the same compound, the Inhibition ((nM of H202) min-1 (ug of protein)-1) in data set [11] turned out to be 9.24.

Take `CN1CC=C(c2ccccc2)CC1`: in data set [1], the Vmax is recorded as 27033000 (nM of H202) min-1 (ug of protein)-1. Also, the Michaelis-Menten constant (Km) in data set [12] came to 134 µM. Moreover, the Inhibition in data set [13] is recorded as 0 (nM of H202) min-1 (ug of protein)-1.

In the case of `CN1CC=C(Cc2ccc(I)cc2)CC1`, the Vmax in data set [1] was 6290000 (nM of H202) min-1 (ug of protein)-1. For the same compound, in data set [2], the Michaelis-Menten constant (Km) was determined as 36.1 µM. The Ratio in [3] is listed as 2.38.

For the compound `CN1CC=C(/C=C/c2cccc(Br)c2)CC1`, the Vmax in data set [1] is given as 2690000 (nM of H202) min-1 (ug of protein)-1. For the same compound, in [2], the Michaelis-Menten constant (Km) turned out to be 187 µM. The Ratio in data set [3] is reported as 0.565.

For `CN1CC=C(Cc2ccc(Cl)cc2)CC1`, the Vmax in data set [1] was 23900000 (nM of H202) min-1 (ug of protein)-1. Moreover, the Michaelis constant (Km) in [4] came to 49.4 µM. Moreover, the Ratio in [3] turned out to be 5.15. In [14], this compound showed an Inhibition ((nM of H202) min-1 (ug of protein)-1) of 10.3.
